Source: PubChem BioAssay (Columbia University Molecular Screening Center)
The full list was thinned out, with hits kept by preference.
Insulin prom act = TRM-6 insulin promoter activation; TRM-6 cells, insulin promoter eGFP reporter, imaging; plate-scaled: unstimulated 0, stimulated control 100; activation, % at 2 µM; 130,000 compounds, 0.81% hits;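 active = activation at 2 µM above a set limit, confirmed on inspection of the cell images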;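 also: share of cells whose green reporter signal exceeds an intensity cutoff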
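material = TRM-6 human fetal islet cells, insulin promoter–eGFP reporter | input = 1,000 TRM-6 cells seeded per well | benchmarks = stimulated versus unstimulated wells as plate controls | measured by = automated fluorescence imaging of paraformaldehyde-fixed, Hoechst-counterstained cells, green channel | schedule = compound exposure 48 h, 37 °C | reagent = tamoxifen at 0.75 µM added at seeding for reporter induction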
Starred values were filed as active, the others as inactive.

SMILES | Insulin prom act
Cc1onc(-c2ccccc2)c1C(=O)N1CCN(C(=O)c2ccco2)CC1 | -76.2
CCOC(=O)c1cc(C)n(Cc2ccc(OCC)c(OC)c2)c1C | 85.7*
CCCC12CN3CC(CCC)(CN(C1)C3C(O)C(O)C(O)CO)C2=O (stereo not drawn) | 3.8
O=C(Nc1ccccc1)c1ccc(=O)n(Cc2ccc(F)c(F)c2)c1 | -7.7
COc1ccc(CCNC(=O)Cn2cnc3scc(-c4ccccc4)c3c2=O)cc1OC | 5.9
CCN(CC)c1ccc(NC(=O)/C=C\c2ccccc2Cl)cc1 | 0.0
CCCCN(C(=O)Nc1ccc(OCC)cc1)C1CCN(C(C)=O)CC1 | 7.7
Cc1cc(NC(=O)c2ccc(Cl)cc2)no1 | 200.0
COc1ccc(N/C=C\C(=O)c2ccc3c(c2)OCO3)cc1 | 5.7
Cc1cc(Cl)c(S(=O)(=O)NC(C)C)cc1OCC(N)=O | 3.8
O=C(CCCN1C(=O)c2ccccc2C1=O)Nc1cccnc1 | -9.5
CCNC(=O)NC(=O)C(C)OC(=O)C1CCN(S(=O)(=O)c2ccc(C)c(C)c2)CC1 (stereo not drawn) | 107.8
O=C(NCCCn1ccnc1)/C(=C/c1ccco1)NC(=O)c1cccs1 | 115.4
C/C=C/C(=O)N1c2ccccc2C(C)=CC1(C)C | 0.0
Nc1ccc(C#Cc2ccccc2)cc1 | 207.1*
CN(C)S(=O)(=O)c1ccc(C(=O)OCCn2cnc3c2c(=O)n(C)c(=O)n3C)cc1 | 6.7
CC1C(=O)CCN(C(C)(C)C)C1C (stereo not drawn) | 5.4
CCOc1cc(CN2CCN(C(=O)c3ccco3)CC2)ccc1OC | 9.4
N#Cc1c2c(c(-c3ccccc3Cl)[nH]c1=S)CCCC2 | 0.0
CCOC(=O)c1c(C)oc2ccc(OC(=O)c3cccs3)cc12 | 7.1
CCCCNC(=S)NNC(=O)c1ccc(Br)o1 | -7.1
CN(/C(=N\S(=O)(=O)c1ccccc1)c1ccccc1)c1ccc(O)cc1 | 128.6
CC(C)(C)N(C(=O)Cn1nnc(-c2ccc(F)cc2)n1)C(C(=O)NC1CCCC1)c1ccncc1 (stereo not drawn) | 132.4
Cc1csc(N(C(=O)c2cccc(S(=O)(=O)N(C)C)c2)c2ccccc2)n1 | -7.1
CCC(=O)Oc1ccc(C(=O)Nc2cccc(C(=O)NC(C)(C)C)c2)cc1 | -4.8
SMILES | Insulin prom act
Cc1cc(=O)[nH]c(N/N=C/C2=C(N3CCOCC3)C(=C\c3ccc(Cl)cc3)/CC2)n1 | -3.2
Fc1ccc(NC(=S)N2CCSC2c2cccs2)cc1 (stereo not drawn) | 108.3
Cc1[nH]c2ccccc2c1C(=O)COc1ccccc1F | -9.1
COc1ccccc1/C=C(\NC(=O)c1ccc(OC)c(OC)c1)C(=O)Nc1cc([N+](=O)[O-])ccc1C | -2.9
Cc1ccnc(NC(=O)c2cc(S(=O)(=O)N3CCCCC3)ccc2Cl)c1 | 6.5
CN(C(=S)Nc1ccccc1)c1ccccc1 | -7.1
O=C(Nc1ccc2oc(=O)ccc2c1)c1cccnc1 | 2.8
CO/C([O-])=N/c1c[n+](-c2ccc(Cl)cc2)no1 | -9.3
N#C/C(=C\c1ccc([N+](=O)[O-])o1)C(=O)Nc1ccc(F)cc1 | 400.0*
CCOc1ccc(CC(=O)Nc2ccc(-c3ccc4nnc(C)n4n3)cc2)cc1 | 5.6
Cc1[nH]nc2ncc(C(=O)c3ccccc3O)cc12 | -80.0
Fc1cccc(-n2ncc(-c3nnnn3-c3ccccc3)c2C(F)(F)F)c1 | 528.6*
CC(C)c1nc(-c2ccccc2)c(-c2ccccc2)[nH]1 | -87.0
COc1cc(OC)c(NC(=O)CCNS(=O)(=O)c2ccc3c(c2)oc(=O)n3C)cc1Cl | 0.0
CCN1C(=O)/C(=C/C=C2/Sc3ccc4ccccc4c3N2CCO)SC1=S | 178.6
CCOC(=O)C1CCN(S(=O)(=O)c2ccc(C)c(C)c2)CC1 | 206.3*
CC1(C(=O)NCc2cccnc2)CCC(=O)N1Cc1cccs1 (stereo not drawn) | -62.5
CN(C)C(=O)c1ccc(COc2ccccc2Br)o1 | 421.1*
COc1cccc(-n2nnc3c(=O)n(CC(=O)N4CCCc5ccccc54)cnc32)c1 | 5.6
Cc1cc(N=Nc2ccccc2)c(NCC(O)C(O)C(O)CO)cc1C (stereo not drawn) | -82.3
CCc1ccc(S(=O)(=O)/N=C2/C=C(Sc3ncn[nH]3)C(=O)c3ccccc32)cc1 | 169.4
COc1ccc(-n2c(C(C)n3nc(C)c([N+](=O)[O-])c3C)n[nH]c2=S)cc1 (stereo not drawn) | 515.4*
COc1cc2c(cc1OC)C(C(=O)Nc1ccccc1N1CCN(C)CC1)C1c3ccccc3CCN1C2=O (stereo not drawn) | 355.0*
CC(C)OC(=O)NS(=O)(=O)c1cccc([N+](=O)[O-])c1 | 0.0
COc1ccc(C(=O)NC(=S)Nc2ccccc2N2CCOCC2)cc1Br | -1.6
SMILES | Insulin prom act
COC(=O)N1CC(=O)N(OC)C1c1ccc(Cl)cc1Cl (stereo not drawn) | 0.0
COc1ccc([N+](=O)[O-])cc1NC(=O)CSc1nc(C)c(C)c(C)n1 | -3.4
C=CCn1c(SCC(=O)NCc2ccc3c(c2)OCO3)nnc1-c1cccnc1 | -76.5
CCN(C(=O)c1cn(C)c(=O)c2cc(OC)c(OC)cc12)c1ccccc1C | -81.0
Cc1cc(C)nc(SCC(=O)Nc2ccc(N3CCOCC3)cc2)n1 | -9.6
COc1ccc(OC)c(C2C3=C(CCCC3=O)Nc3nnnn32)c1 (stereo not drawn) | 0.0
O=C(COc1ccc(Cl)cc1)N1CCN(C(=O)c2cccs2)CC1 | -7.1
CN(C1CCCCC1)S(=O)(=O)c1ccc(NC(=S)NC(=O)c2cccs2)cc1 | 6.7
O=C(CCc1nnc(CCCCc2ccccc2)o1)NCCN1CCOC1=O | 0.0
CCCc1nc2ccccc2n1CCc1ccccc1 | 0.0
COc1cccc2c1C(=O)c1c(O)c3c(c(O)c1C2=O)C[C@@](O)(C(=O)CO)C[C@@H]3O[C@H]1C[C@H](N)[C@H](O)[C@H](C)O1 | 354.5*
CCN1CCCC1CNCC(O)COc1ccc(C(C)(C)C)cc1C (stereo not drawn) | 0.0
COc1cc(C)nc(N2CCC(C(=O)NC3CCCCC3)CC2)n1 | 3.2
Brc1ccc(CSc2nnc(-c3ccccn3)n2Cc2ccco2)cc1 | 0.0
O=C(CCCn1c(=S)[nH]c2cc3c(cc2c1=O)OCO3)NC1CC1 | 3.8
C=CCn1c(SCc2ccc(C#N)cc2)nnc1-c1cccc(OC)c1 | 164.3*
Cc1sc2ncnc(SCC(=O)N(C)C3CCS(=O)(=O)C3)c2c1C (stereo not drawn) | 0.0
Cc1ccc(-c2nnc(Sc3nc4ccccc4o3)c3ccccc23)cc1 | 590.0*
Cc1ccc(-c2noc(CN(C(=O)c3cccs3)C(C)C)n2)cc1 | 8.6
CCOC(=O)COc1ccc(S(=O)(=O)N2CCN(c3ccc(OC)cc3)CC2)cc1 | 6.7
O=C(CN1CC(c2ccccc2)CC1=O)N/N=C/c1cc(Br)ccc1O (stereo not drawn) | 3.3
COc1ccc(OC)c(N2C(=O)CC(Cc3cc(C)cc(C)c3)C2=O)c1 (stereo not drawn) | 242.9
COCCNC(=O)C(=O)NCCN1CCOCC1 | 493.8*
O=C(CSc1nnc(-c2cccnc2)n1Cc1ccco1)NCc1ccc2c(c1)OCO2 | 284.6*
CCOc1ccc(C2OC34CCCCC3C(C#N)(C#N)C2(C#N)C(=N)O4)cc1OC (stereo not drawn) | -5.6
SMILES | Insulin prom act
CC(OC(=O)c1ccc2c(=O)n3c(nc2c1)CCCCC3)C(=O)Nc1ccc(F)cc1Cl (stereo not drawn) | 1.3
COc1ccc(Nc2nc(-c3cccs3)cs2)c(OC)c1 | 592.3*
O=C1CCCC(=O)N1c1ccc(O)cc1 | 266.7*
CCOC(=O)N1CCC(NC(=O)c2cn(-c3ccc(OC)cc3)c(=O)c3ccccc23)CC1 | -8.6
Cc1ccc(/C=N/OC(=O)c2nn(C)cc2Cl)cc1 | 0.0
Cc1ccccc1Oc1cc(-n2ncc(Cl)c(Cl)c2=O)ncn1 | 270.4*
CCOc1cc(C(=O)Nc2cc(C)ccc2OC)ccc1OCC(=O)N1CCCCC1 | -3.4
COc1ccc(CCNC(=O)Cn2nc([N+](=O)[O-])c(Br)c2C)cc1OC | 0.0
